B1: Osa-1-4 twister ribozyme (parent)
chain: CCGCCUAACACUGCCAAUGCCGGUCCCAAGCCCGGAUAAAAGUGGAGGGGGCGG

Variants of: B1
Test: self-cleavage, relative activity (ratio to wild type); higher = more cleavage; co-transcriptional
Method in brief: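 A DNA template for a 54-nucleotide Oryza sativa twister ribozyme was synthesised with 97 % wild-type base and 1 % of each other base at the 48 positions downstream of the cleavage site. It was transcribed in vitro for 2 h at 37 °C, allowing co-transcriptional self-cleavage, then reverse-transcribed with a template-switching oligonucleotide, PCR-amplified and deep-sequenced. Cleavage status was scored from reads with or without upstream sequence. Relative activity is fraction cleaved normalised to wild type.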

| Variant | self-cleavage |
| --- | --- |
| A7G G34A | 0.21 |
| A7G G34C | 0.14 |
| A7G G34U | 0.12 |
| A7G G35A | 0.31 |
| A7G G35C | 0.1 |
| A7G G35U | 0.2 |
| A7G G42A | 0.13 |
| A7G G42C | 0.08 |
| A7G G42U | 0.05 |
| A7G G44A | 0.13 |
| A7G G44C | 0.21 |
| A7G G44U | 0.15 |
| A7G G45A | 0.08 |
| A7G G45C | 0.04 |
| A7G G45U | 0.05 |
| A7G G47A | 0.08 |
| A7G G47C | 0.05 |
| A7G G47U | 0.07 |
| A7G G48A | 0.06 |
| A7G G48C | 0.05 |
| A7G G48U | 0.05 |

| Variant | self-cleavage |
| --- | --- |
| A7G G49A | 0.07 |
| A7G G49C | 0.05 |
| A7G G49U | 0.05 |
| A7G G50A | 0.17 |
| A7G G50C | 0.16 |
| A7G G50U | 0.16 |
| A7G G51A | 0.12 |
| A7G G51C | 0.05 |
| A7G G51U | 0.08 |
| A7G G53A | 0.16 |
| A7G G53C | 0.06 |
| A7G G53U | 0.1 |
| A7G G54A | 0.19 |
| A7G G54C | 0.17 |
| A7G G54U | 0.36 |
| A7G U12A | 0.16 |
| A7G U12C | 0.1 |
| A7G U12G | 0.12 |
| A7G U18A | 0.38 |
| A7G U18C | 0.25 |
| A7G U18G | 0.49 |

| Variant | self-cleavage |
| --- | --- |
| A7G U24A | 0.08 |
| A7G U24C | 0.07 |
| A7G U24G | 0.04 |
| A7G U37A | 0.27 |
| A7G U37C | 0.46 |
| A7G U37G | 0.58 |
| A7G U43A | 0.2 |
| A7G U43C | 0.12 |
| A7G U43G | 0.11 |
| A7U | 0.07 |
| A7U A8C | 0.02 |
| A7U A8G | 0.09 |
| A7U A8U | 0.07 |
| A7U C9A | 0.05 |
| A7U C9G | 0.05 |
| A7U C9U | 0.04 |
| A7U C11A | 0.08 |
| A7U C11G | 0.06 |
| A7U C11U | 0.05 |
| A7U C14A | 0.03 |
| A7U C14G | 0.23 |

| Variant | self-cleavage |
| --- | --- |
| A7U C14U | 0.07 |
| A7U C15A | 0.06 |
| A7U C15G | 0.11 |
| A7U C15U | 0.06 |
| A7U C20A | 0.06 |
| A7U C20G | 0.11 |
| A7U C20U | 0.09 |
| A7U C21A | 0.08 |
| A7U C21G | 0.05 |
| A7U C21U | 0.1 |
| A7U C25A | 0.03 |
| A7U C25G | 0.08 |
| A7U C25U | 0.2 |
| A7U C26A | 0.02 |
| A7U C26G | 0.05 |
| A7U C26U | 0.07 |
| A7U C27A | 0.06 |
| A7U C27G | 0.04 |
| A7U C27U | 0.06 |
| A7U C31A | 0.01 |

Source: the RNAGym collection of RNA variant scans (doi:10.1002/anie.201605470)
